Legend:
Felis catus [1] = experiment: The compound dose required for 50% block of H1 histamine activity, when administarted intra venously in cats; assay type: functional
Outline: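 Cats given test compound iv (0.001-20 mg/kg), with blood pressure recorded continuously. Histamine 0.5 μg/kg iv was given to induce hypotension, before and 5, 10 and 20 min after each dose. The antihistaminic dose was the one inhibiting the histamine response by >50%. Values are mean ± SD over the number of experiments per compound.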

Cavia porcellus [2] = experiment: Histamine induced lethality, at 60-min pretreatment time when 0.3 mg/kg compound was administered perorally in guinea pigs; assay type: functional; settings: route oral
Cavia porcellus [3] = species on record: Cavia porcellus; experiment: Effective dose that protects guinea pigs against histamine induced lethality at 6 hours pretreatment time; assay type: functional
Outline: (§1)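 Survival at 24 h after challenge was scored as protection. Groups of 5–10 animals per treatment; ED50 was calculated by the Litchfield–Wilcoxon method or by computer probit analysis.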

Cavia porcellus [4] = species on record: Cavia porcellus; experiment: Effective dose that protects guinea pigs against histamine induced lethality, at 1 hour pretreatment time; assay type: functional; outline: as §1
Felis catus [5] = experiment: The compound dose required to elicit marked cortical slowing and spindling, when administarted intra venously in cats; assay type: functional
Outline: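 Cats given test compound iv (0.001-20 mg/kg), with spontaneous EEG inspected after each dose for cortical slowing, synchrony and spindle-type activity. The sedative dose was the one producing marked slowing and spindling (synchrony). Values are mean ± SD over the number of experiments per compound.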

[6] = target: Histamine H1 receptor (Cavia porcellus) (UniProt P31389); experiment: Histamine induced lethality, at 60-min pretreatment time of 0.1 mg/kg p.o. in guinea pigs.; assay type: functional, organism-based; set-up: dose 0.1 mg/kg; settings: at 0.1 mg/kg
Sequence of Histamine H1 receptor (Cavia porcellus) (P31389 whole entry): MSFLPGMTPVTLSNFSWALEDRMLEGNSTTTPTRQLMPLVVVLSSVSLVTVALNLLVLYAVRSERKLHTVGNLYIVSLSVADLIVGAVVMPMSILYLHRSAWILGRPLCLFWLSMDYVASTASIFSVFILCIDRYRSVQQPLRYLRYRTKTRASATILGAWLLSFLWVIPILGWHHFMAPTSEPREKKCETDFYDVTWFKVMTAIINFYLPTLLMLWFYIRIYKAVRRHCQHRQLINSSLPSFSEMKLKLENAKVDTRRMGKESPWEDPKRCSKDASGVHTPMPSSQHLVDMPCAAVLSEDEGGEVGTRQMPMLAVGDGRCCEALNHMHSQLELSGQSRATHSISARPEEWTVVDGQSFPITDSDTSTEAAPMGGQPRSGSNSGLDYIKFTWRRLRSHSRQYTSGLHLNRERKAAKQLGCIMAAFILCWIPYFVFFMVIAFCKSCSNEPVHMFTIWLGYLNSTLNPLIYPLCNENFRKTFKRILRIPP

Cavia porcellus [7] = experiment: Histamine induced lethality, at 30-min pretreatment time when 30 mg/kg compound was administered intra peritoneally in guinea pigs; assay type: functional
Cavia porcellus [8] = experiment: Histamine induced lethality, at 30-min pretreatment time when 3 mg/kg compound was administered intra peritoneally in guinea pigs; assay type: functional
Cavia porcellus [9] = experiment: Histamine induced lethality, at 30-min pretreatment time when 1 mg/kg compound was administered intra peritoneally in guinea pigs; assay type: functional
[10] = target: Histamine H1 receptor (Cavia porcellus) (UniProt P31389); experiment: Histamine induced lethality, at 30-min pretreatment time of 3 mg/kg i.p. in guinea pigs.; assay type: functional, organism-based; set-up: dose 3 mg/kg; settings: at 3 mg/kg
Cavia porcellus [11] = experiment: Histamine induced lethality, at 60-min pretreatment time when 0.1 mg/kg compound was administered perorally in guinea pigs; assay type: functional; settings: route oral
Cavia porcellus [12] = experiment: Histamine induced lethality, at 30-min pretreatment time when 1 mg/kg compound was administered perorally in guinea pigs; assay type: functional; settings: route oral
Cavia porcellus [13] = experiment: Histamine induced lethality, at 60-min pretreatment time when 1 mg/kg compound was administered perorally in guinea pigs; assay type: functional; settings: route oral
Cavia porcellus [14] = experiment: Histamine induced lethality, at 60-min pretreatment time when 3 mg/kg compound was administered perorally in guinea pigs; assay type: functional; settings: route oral
Cavia porcellus [15] = experiment: Histamine induced lethality, at 60-min pretreatment time when 30 mg/kg compound was administered perorally in guinea pigs; assay type: functional; settings: route oral
Cavia porcellus [16] = experiment: Histamine induced lethality, at 30-min pretreatment time when 0.3 mg/kg compound was administered intra peritoneally in guinea pigs; assay type: functional
Cavia porcellus [17] = experiment: Histamine induced lethality, at 30-min pretreatment time when 30 mg/kg compound was administered intra peritoneallyn guinea pigs; assay type: functional

SMILES: CN1CC(CCN2CCC2)Oc2ncccc2C1=O (stereo not drawn)
- Dose (Felis catus [1]): 0.6 mg/kg
- survival at 0.3 mg/kg (Cavia porcellus [2]): 100%
- ED50 (Cavia porcellus [3]): 6 mg/kg
- ED50 (Cavia porcellus [4]): 0.13 mg/kg
- Dose (Felis catus [5]): >20 mg/kg
- Survival [6]: 67%

SMILES: CN(C)CCC1CN(C)C(=S)c2cccnc2S1 (stereo not drawn)
- survival at 30 mg/kg (Cavia porcellus [7]): 100%
- survival at 3 mg/kg (Cavia porcellus [8]): 0%

SMILES: CN(C)CCC1CN(C)C(=O)c2cc3ccccc3nc2O1 (stereo not drawn)
- survival at 1 mg/kg (Cavia porcellus [9]): 0%
- Survival [10]: 100%

SMILES: CN1CC(CCN2CCC2)Oc2ncc(Cl)cc2C1=O (stereo not drawn)
- Dose (Felis catus [1]): 0.06 mg/kg
- ED50 (Cavia porcellus [3]): 0.8 mg/kg
- ED50 (Cavia porcellus [4]): 0.04 mg/kg
- Dose (Felis catus [5]): >20 mg/kg
- Survival [6]: 100%

SMILES: CN1CC(CCN2CCC2)Oc2ncc(Cl)cc2C1=S (stereo not drawn)
- Dose (Felis catus [1]): 0.005 mg/kg
- ED50 (Cavia porcellus [3]): 0.02 mg/kg
- ED50 (Cavia porcellus [4]): 0.02 mg/kg
- Dose (Felis catus [5]): >20 mg/kg
- Survival [6]: 100%

SMILES: CN(C)CCC1CN(C)C(=S)c2cccnc2O1 (stereo not drawn) [ROCASTINE]
- Dose (Felis catus [1]): 0.5 mg/kg
- survival at 0.3 mg/kg (Cavia porcellus [2]): 100%
- ED50 (Cavia porcellus [3]): 6 mg/kg
- ED50 (Cavia porcellus [4]): 0.12 mg/kg
- Dose (Felis catus [5]): >20 mg/kg
- Survival [6]: 50%

SMILES: CN(C)CCC1CN(C)C(=S)c2cnccc2O1 (stereo not drawn)
- survival at 1 mg/kg (Cavia porcellus [9]): 0%
- survival at 30 mg/kg (Cavia porcellus [7]): 100%
- Survival [10]: 100%

SMILES: CN(C)CCC(c1ccc(Br)cc1)c1ccccn1 (stereo not drawn) [BROMPHENIRAMINE]
- Dose (Felis catus [1]): 1.3 mg/kg
- survival at 0.3 mg/kg (Cavia porcellus [2]): 100%
- ED50 (Cavia porcellus [3]): 2.5 mg/kg
- ED50 (Cavia porcellus [4]): 0.08 mg/kg
- Dose (Felis catus [5]): 1.7 mg/kg
- Survival [6]: 40%

SMILES: CN(C)CCC1CN(C)C(=O)c2cnccc2O1 (stereo not drawn)
- survival at 1 mg/kg (Cavia porcellus [9]): 33%
- survival at 30 mg/kg (Cavia porcellus [7]): 100%
- Survival [10]: 67%

SMILES: CN(C)CCC1CN(C)C(=S)c2ccccc2O1 (stereo not drawn)
- survival at 0.1 mg/kg (Cavia porcellus [11]): 100%
- survival at 1 mg/kg (Cavia porcellus [12]): 50%
- survival at 1 mg/kg (Cavia porcellus [13]): 0%
- survival at 3 mg/kg (Cavia porcellus [14]): 0%
- survival at 30 mg/kg (Cavia porcellus [15]): 100%
- Dose (Felis catus [5]): >20 mg/kg

SMILES: CN(C)CCC1CN(C)C(=S)c2cc(Cl)cnc2O1 (stereo not drawn)
- Dose (Felis catus [1]): 0.5 mg/kg
- ED50 (Cavia porcellus [3]): 0.6 mg/kg
- ED50 (Cavia porcellus [4]): 0.04 mg/kg
- Dose (Felis catus [5]): >20 mg/kg
- Survival [6]: 100%

SMILES: CN(C)CCC1CN(C)C(=S)c2ccc3ccccc3c2O1 (stereo not drawn)
- survival at 30 mg/kg (Cavia porcellus [7]): 100%
- survival at 3 mg/kg (Cavia porcellus [8]): 33%

SMILES: CN(C)CCC1CN(C)C(=S)c2cc3ccccc3cc2O1 (stereo not drawn)
- Dose (Felis catus [1]): 0.5 mg/kg
- survival at 30 mg/kg (Cavia porcellus [7]): 100%
- Dose (Felis catus [5]): >20 mg/kg
- Survival [10]: 67%
- survival at 0.3 mg/kg (Cavia porcellus [16]): 100%

SMILES: CN(C)CCC1CN(C)C(=O)c2cccnc2S1 (stereo not drawn)
- Survival [10]: 0%
- survival at 30 mg/kg (Cavia porcellus [17]): 67%

Source: ChEMBL document CHEMBL1124606, “Benzo- and pyrido-1,4-oxazepin-5-ones and -thiones: synthesis and structure-activity relationships of a new series of H1 antihistamines” (1989)
